Reference: ChEMBL document CHEMBL1152539, “Synthesis and evaluation of bioactive naphthoquinones from the Brazilian medicinal plant, Tabebuia avellanedae” (Bioorg Med Chem, 2009)
Values after ≈ are worked out from the molar mass of the structure shown.

Tests used:
[1] = test system: Bacillus subtilis; experiment: Antimicrobial activity against Bacillus subtilis NBRC3134 after 24 hrs by broth dilution method; format: functional; settings: NBRC3134, 24 h
Method in brief: (§1)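 Modified NCCLS broth dilution. A 50 µL aliquot of bacterial cells (10⁶/mL in 0.85% NaCl) was added to 1 mL Mueller-Hinton broth containing compound over a 0.1–100 range.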

[2] = test system: Staphylococcus aureus; experiment: Antimicrobial activity against Staphylococcus aureus NBRC13276 after 24 hrs by broth dilution method; format: functional; settings: NBRC13276, 24 h; method in brief: as §1
[3] = test system: Bacillus mycoides; experiment: Antimicrobial activity against Bacillus mycoides ATCC 11778 after 24 hrs by broth dilution method; format: functional; settings: ATCC 11778, 24 h; method in brief: as §1
[4] = test system: Raji; experiment: Inhibition of 12-O-tetradecanoylphorbol-13-acetate-induced EBV-early antigen activation in human Raji cells assessed as EA induction at 1000 molar ratio after 48 hrs by immunofluorescence technique relative to 12-O-tetradecanoylphorbol-13-acetate; format: cell-based; settings: human gammaherpesvirus 4
Method in brief: (§2)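 Raji cells were incubated for 48 h at 37 °C in medium with n-butyric acid (4 mM), TPA (32 pmol) and graded amounts of test compound. Smears were stained for EBV-EA by indirect immunofluorescence, and positive cells were counted among at least 500 cells. Assays were run in triplicate. Activity was expressed relative to the n-butyric acid plus TPA control, set as 100%.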

[5] = test system: Raji; experiment: Inhibition of 12-O-tetradecanoylphorbol-13-acetate-induced EBV-early antigen activation in human Raji cells assessed as EA induction at 500 molar ratio after 48 hrs by immunofluorescence technique relative to 12-O-tetradecanoylphorbol-13-acetate; format: cell-based; set-up: scale not given: the % may be the effect or the level left; settings: human gammaherpesvirus 4; method in brief: as §2
[6] = test system: Raji; experiment: Inhibition of 12-O-tetradecanoylphorbol-13-acetate-induced EBV-early antigen activation in human Raji cells assessed as EA induction at 100 molar ratio after 48 hrs by immunofluorescence technique relative to 12-O-tetradecanoylphorbol-13-acetate; format: cell-based; set-up: scale not given: the % may be the effect or the level left; settings: human gammaherpesvirus 4; method in brief: as §2
[7] = test system: Raji; experiment: Inhibition of 12-O-tetradecanoylphorbol-13-acetate-induced EBV-early antigen activation in human Raji cells assessed as EA induction at 10 molar ratio after 48 hrs by immunofluorescence technique relative to 12-O-tetradecanoylphorbol-13-acetate; format: cell-based; set-up: scale not given: the % may be the effect or the level left; settings: human gammaherpesvirus 4; method in brief: as §2
[8] = Inhibition of 12-O-tetradecanoylphorbol-13-acetate-induced EBV-early antigen activation in human Raji cells after 48 hrs by immunofluorescence technique; format: cell-based, human gammaherpesvirus 4; method in brief: as §2
[9] = Cytotoxicity against human Raji cells assessed as cell viability at 1000 molar ratio after 48 hrs by trypan blue staining; format: cell-based; settings: read-out: Activity
Method in brief: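 Raji cells were exposed for 48 h at 37 °C to n-butyric acid (4 mM), TPA (32 pmol) and test compound, as in the EBV-EA induction setup. Viability of the treated cells was then measured by trypan blue staining.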

[10] = test system: PC-3; experiment: Antiproliferative activity against human PC3 cells after 72 hrs by trypan blue exclusion assay; format: functional, cell-based; settings: PC-3, 72 h
Method in brief: (§3)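 Cells were kept in DMEM with 10% fetal serum and exposed to four concentrations of compound for 72 h at 37 °C in humidified 5% CO₂. They were then stained with 0.25% trypan blue for 20 min, and viable cells were counted by light microscopy. IC₅₀ was derived from separate experiments run in triplicate.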

[11] = test system: A549; experiment: Antiproliferative activity against human A549 cells after 72 hrs by trypan blue exclusion assay; format: functional, cell-based; settings: A549, 72 h; method in brief: as §3
[12] = test system: MCF7; experiment: Antiproliferative activity against human MCF7 cells after 72 hrs by trypan blue exclusion assay; format: functional, cell-based; settings: MCF7, 72 h; method in brief: as §3
[13] = Cytotoxicity against human Raji cells assessed as cell viability at 500 molar ratio after 48 hrs by trypan blue staining; format: cell-based; settings: read-out: Activity
Method in brief: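 Raji cells incubated 48 h at 37 °C in medium containing n-butyric acid (4 mM), TPA (32 pmol) and various amounts of test compound, as part of the EBV-EA activation inhibition assay. Viability of the treated cells was then assayed by trypan blue staining.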

[14] = Antiproliferative activity against human skin fibroblast after 72 hrs by trypan blue exclusion assay; format: cell-based; method in brief: as §3
[15] = test system: Hepatocyte; experiment: Antiproliferative activity against human hepatocytes after 72 hrs by trypan blue exclusion assay; format: cell-based; method in brief: as §3
[16] = Anticancer activity against DMBA/TPA-induced skin cancer in mouse assessed as incidence of papilloma at 85 nmol administered before TPA challenge measured after 10 weeks; format: functional
Method in brief: (§4)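 Mouse two-stage skin model: DMBA 390 nmol in 0.1 mL acetone applied topically by pipet. One week later, the same skin site was painted with test compound (85 nmol in acetone) or acetone alone, 60 min before TPA (1.7 nmol). Tumor response was scored as the average number of papillomas per mouse and the percentage of mice bearing papillomas.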

[17] = Anticancer activity against DMBA/TPA-induced skin cancer in mouse assessed as incidence of papilloma at 85 nmol administered before TPA challenge measured after 15 weeks; format: functional; method in brief: as §4
[18] = Anticancer activity against DMBA/TPA-induced skin cancer in mouse assessed as incidence of papilloma at 85 nmol administered before TPA challenge measured after 20 weeks; format: functional; method in brief: as §4
[19] = Anticancer activity against DMBA/TPA-induced skin cancer in mouse assessed as number of papillomas per mouse at 85 nmol administered before TPA challenge measured after 20 weeks; format: functional; method in brief: as §4
[20] = test system: Escherichia coli; experiment: Antimicrobial activity against Escherichia coli ATCC 11775 after 24 hrs by broth dilution method; format: functional; settings: ATCC 11775, 24 h; method in brief: as §1
[21] = test system: Pseudomonas aeruginosa; experiment: Antimicrobial activity against Pseudomonas aeruginosa NBRC13275 after 24 hrs by broth dilution method; format: functional; settings: NBRC13275, 24 h; method in brief: as §1
[22] = test system: Salmonella enteritidis; experiment: Antimicrobial activity against Salmonella enteritidis OPS10 after 24 hrs by broth dilution method; format: functional, Salmonella enterica subsp. enterica serovar Enteritidis; settings: Salmonella enterica, OPS10, 24 h; method in brief: as §1
[23] = test system: Naganishia albida; experiment: Antimicrobial activity against Cryptococcus albidus NBRC0378 after 24 hrs by broth dilution method; format: functional; settings: NBRC0378, 24 h
[24] = test system: Candida albicans; experiment: Antimicrobial activity against Candida albicans NBRC1060 after 3-5 days by broth dilution method; settings: NBRC1060, 3-5 days
[25] = test system: Penicillium expansum; experiment: Antimicrobial activity against Penicillium expansum NBRC8800 after 3-5 days by broth dilution method; settings: NBRC8800, 3-5 days
[26] = test system: Aspergillus fumigatus; experiment: Antimicrobial activity against Aspergillus fumigatus NBRC4400 after 3-5 days by broth dilution method; settings: NBRC4400, 3-5 days
[27] = test system: Paecilomyces variotii; experiment: Antimicrobial activity against Paecilomyces variotii NBRC4855 after 3-5 days by broth dilution method; settings: NBRC4855, 3-5 days
[28] = test system: Saccharomyces cerevisiae; experiment: Antimicrobial activity against Saccharomyces cerevisiae NBRC10114 after 3-5 days by broth dilution method; settings: NBRC10114, 3-5 days
[29] = test system: Aspergillus fumigatus; experiment: Antimicrobial activity against Aspergillus fumigatus NBRC4400 after 24 hrs by broth dilution method; format: functional; settings: NBRC4400, 24 h
[30] = test system: Paecilomyces variotii; experiment: Antimicrobial activity against Paecilomyces variotii NBRC4855 after 24 hrs by broth dilution method; format: functional; settings: NBRC4855, 24 h
[31] = test system: Naganishia albida; experiment: Antimicrobial activity against Cryptococcus albidus NBRC0378 after 3-5 days by broth dilution method; settings: NBRC0378, 3-5 days

Row | Structure (SMILES) | MIC [1] [µg/mL] | MIC [2] [µg/mL] | MIC [3] [µg/mL] | EA induction relative to TPA control [4] [%] | Activity [5] [%] | Activity [6] [%] | Activity [7] [%] | IC50 [8] [mol ratio/32 pmol TPA] | viability at 48 h, 1000 molar ratio [9] [%] | MIC [24] [µg/mL] | MIC [25] [µg/mL] | MIC [28] [µg/mL] | other results
1 | CC1(C)S[C@@H]2[C@H](NC(=O)Cc3ccccc3)C(=O)N2[C@H]1C(=O)O [PENICILLIN G] | 0.39 (≈ 1.17 µM) | 0.39 (≈ 1.17 µM) | 1.56 (≈ 4.67 µM) | – | – | – | – | – | – | – | – | – | –
2 | CC(O)c1cc2c(o1)C(=O)c1c(O)cccc1C2=O (racemic) | – | – | – | 8.9 | 28.4 | 59 | 84.6 | 306 | 60 | – | – | – | –
3 | CC(C)=CCC1=C(O)C(=O)c2ccccc2C1=O [LAPACHOL] | – | – | – | 8.9 | 32.8 | 65.2 | 86.6 | 311 | 50 | – | – | – | IC50 [10]: 1.97 µM; IC50 [11]: 4.78 µM; IC50 [12]: 10.2 µM; viability at 48 h, 500 molar ratio [13]: 60%
4 | C[C@@H](O)c1cc2c(o1)C(=O)c1cccc(O)c1C2=O | 0.78 (≈ 3.02 µM) | 3.13 (≈ 12.1 µM) | 0.78 (≈ 3.02 µM) | 0 | 9.7 | 24.7 | 59.4 | 38.9 | 70 | 25 (≈ 96.8 µM) | 25 (≈ 96.8 µM) | 3.13 (≈ 12.1 µM) | EC50 [14]: 39.7 µM; EC50 [15]: 29.8 µM; Activity [16]: 7%; Activity [17]: 47%; Activity [18]: 67%; Activity [19]: 3.9; MIC [20]: > 100 µg/mL; MIC [21]: > 100 µg/mL; MIC [22]: > 100 µg/mL; MIC [23]: 1.56 µg/mL (≈ 6.04 µM); MIC [26]: 12.5 µg/mL (≈ 48.4 µM); MIC [27]: 25 µg/mL (≈ 96.8 µM)
5 | COc1cc(/C=C/C(=O)CC(=O)/C=C/c2ccc(O)c(OC)c2)ccc1O [CURCUMIN] | – | – | – | 8.9 | 40.3 | 74.5 | 95.8 | 345 | – | – | – | – | –
6 | C[C@@H]1[C@H](O)[C@@H](C)/C=C/C=C/C=C/C=C/C=C/C=C/C=C/[C@H](O[C@@H]2O[C@H](C)[C@@H](O)[C@H](N)[C@@H]2O)C[C@@H]2O[C@](O)(C[C@@H](O)C[C@@H](O)[C@H](O)CC[C@@H](O)C[C@@H](O)CC(=O)O[C@H]1C)C[C@H](O)[C@H]2C(=O)O [AMPHOTERICIN B] | – | – | – | – | – | – | – | – | – | 1.56 (≈ 1.69 µM) | 1.56 (≈ 1.69 µM) | 0.78 (≈ 0.844 µM) | MIC [29]: 1.56 µg/mL (≈ 1.69 µM); MIC [30]: 0.78 µg/mL (≈ 0.844 µM); MIC [31]: 1.56 µg/mL (≈ 1.69 µM)
